Only a sample is shown.
Apaf1 activ = activates human Apaf-1 apoptosome | Apaf-1 apoptosome caspase-3 activation, DEVD-Rh110 fluorescence; stronger effect = lower value | activity change, negative = activation, % at 20 µM | actives 0.31% (n = 330,000);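 active = activity change at or below -40% at 20 µM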
Target sequence (O14727 whole entry, looked up): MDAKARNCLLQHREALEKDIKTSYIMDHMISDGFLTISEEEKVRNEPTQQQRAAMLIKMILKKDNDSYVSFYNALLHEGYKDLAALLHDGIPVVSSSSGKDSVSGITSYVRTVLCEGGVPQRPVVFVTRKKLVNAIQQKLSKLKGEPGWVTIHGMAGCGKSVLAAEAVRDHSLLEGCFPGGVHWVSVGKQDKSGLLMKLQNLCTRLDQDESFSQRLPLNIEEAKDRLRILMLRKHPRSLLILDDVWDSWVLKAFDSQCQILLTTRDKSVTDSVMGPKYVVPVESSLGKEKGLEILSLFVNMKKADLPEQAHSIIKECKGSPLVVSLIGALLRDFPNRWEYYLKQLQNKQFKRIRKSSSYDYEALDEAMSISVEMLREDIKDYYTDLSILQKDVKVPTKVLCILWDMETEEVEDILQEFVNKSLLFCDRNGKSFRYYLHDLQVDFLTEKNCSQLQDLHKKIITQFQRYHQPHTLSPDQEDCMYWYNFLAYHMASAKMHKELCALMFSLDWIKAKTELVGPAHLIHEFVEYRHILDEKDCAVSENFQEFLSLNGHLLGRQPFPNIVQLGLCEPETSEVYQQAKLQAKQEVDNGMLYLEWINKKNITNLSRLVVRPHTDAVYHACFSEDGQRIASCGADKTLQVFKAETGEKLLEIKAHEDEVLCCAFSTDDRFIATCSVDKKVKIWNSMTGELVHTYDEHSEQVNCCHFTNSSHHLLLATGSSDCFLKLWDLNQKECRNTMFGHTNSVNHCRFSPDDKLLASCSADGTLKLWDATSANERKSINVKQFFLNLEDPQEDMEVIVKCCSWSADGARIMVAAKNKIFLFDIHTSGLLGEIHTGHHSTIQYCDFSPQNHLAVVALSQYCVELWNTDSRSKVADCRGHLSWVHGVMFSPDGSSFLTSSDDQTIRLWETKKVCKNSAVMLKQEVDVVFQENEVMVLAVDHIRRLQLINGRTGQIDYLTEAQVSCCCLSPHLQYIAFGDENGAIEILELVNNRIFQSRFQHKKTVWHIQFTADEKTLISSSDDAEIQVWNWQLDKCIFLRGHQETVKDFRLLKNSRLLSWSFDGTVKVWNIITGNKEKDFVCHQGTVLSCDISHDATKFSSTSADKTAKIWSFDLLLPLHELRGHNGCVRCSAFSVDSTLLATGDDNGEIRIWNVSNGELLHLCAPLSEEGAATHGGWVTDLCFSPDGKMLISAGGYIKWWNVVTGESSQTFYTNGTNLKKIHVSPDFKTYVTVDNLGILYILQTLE
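Schedule: 30 min preincubation, 50 min reaction, room temperature / System: biochemical Apaf-1 apoptosome reconstitution / Medium: 20 mM HEPES pH 7.5 with CHAPS, BSA / Evaluation: Caspase-3 cleavage activity downstream of Apaf-1 activation / Detection: Caspase-3-released Rh110 fluorescence, 540 nm emission, 480 nm excitation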
Rh110 act interf = Rh110 signal interference in Apaf-1 activator counter-screen | shares compounds with Apaf1 activ | Rh110 fluorescence interference, quenched caspase reaction, Ex480/Em540 | fluorescence interference (activity change), % at 20 µM, hits read low | 980 tested, under 10 active | AID 504616;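 active = mean activity change at or below -40% when tested at 20 µM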
Apaf-1 act conf2 = confirmation of human Apaf-1 activators; actives 5% (n = 980); AID 504617; shares compounds with Apaf1 activ; activity change, negative = activation, % at 20 µM; reconstituted apoptosome caspase-3 activity, DEVD-Rh110 fluorescence; stronger effect = lower value;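 active = mean activity change at or below -40%, meaning activation of 40% or more, at 20 µM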
Apaf1 act interf = shows fluorescence interference in the Apaf-1 activator assay format; fluorescence interference counterscreen; shares compounds with Apaf1 activ; EC50, µM; 55 tested, under 10 active; call rule not given here
* marks the source's active call; other numbers are inactive results; x = no result shown; + = active, no number.

SMILES | Apaf1 activ | Rh110 act interf | Apaf-1 act conf2 | others
N#Cc1cccc(S(=O)(=O)N2CCN(c3ccnc4cc(Cl)ccc34)CC2)c1 | -135* | 3 | 9
O=C1C=C(Nc2ccccc2O)c2ccccc2C1=O | 96 | x | x
COC(=O)CCC(=O)OC1(C)C(=O)C=C2C=C(C3CC3)N(CCc3ccccn3)C=C2C1=O (stereo not drawn) | 53 | x | x
CC(C)n1cnc2c(N(C)c3ccccc3)nc(N(CCN(C)C)Cc3ccccc3)nc21 | 44 | x | x
C[C@H](CO)N1C[C@H](C)[C@@H](CN(C)CC2CCCCC2)Oc2c(NC(=O)CCC(F)(F)F)cccc2C1=O | 41 | x | x
CCOC(=O)C1CCCN(c2cc(NCCCO)c([N+](=O)[O-])c3nonc23)C1 (stereo not drawn) | 40 | x | x
CC(NC(=O)c1ccccc1Cl)C(=O)O (stereo not drawn) | -532* | -1 | 3
O=C(CCC1CCCCC1)NCCN1C2=NC[C@@H](Cc3ccccc3)N2C[C@H]1Cc1ccc(O)cc1 | 45 | x | x
Cc1cccc(C(=O)N/N=C/c2ccncc2)c1 | -45* | 2 | 13
C1=CC2c3ccccc3NC(c3ccncc3)C2C1 (stereo not drawn) | 49 | x | x
Cc1ccc(S(=O)(=O)c2nc(S(C)(=O)=O)sc2N(C)C)cc1 | -90* | -9 | -23
c1csc(Cc2nn3c(-c4n[nH]c5c4CCC5)nnc3s2)c1 | 41 | x | x
CCOc1cc(C)c(S(=O)(=O)Nc2ccc(Cl)cn2)cc1C | -40* | 5 | 14
COc1ccc(CC(=O)N(C)CC(=O)Nc2ccccc2Cl)cc1S(=O)(=O)N1CCOCC1 | 59 | x | x
O=C1Cc2ccccc2C(=O)N1Cc1ccccc1 | 52 | x | x
O=c1cc(-c2cc3ccccc3o2)c2cc(O)ccc2o1 | -234* | 11 | 18
CCOC(=O)C1CCN(c2cc3c(cc2NC(=O)c2ccccc2OCC)n(C)c(=O)n3C)CC1 | 40 | x | x
Cc1sc2ncn(CC(=O)NCCCC(=O)N3CCN(c4ccccc4)CC3)c(=O)c2c1C | -313* | 2 | 8
O=C(c1cccs1)[C@@H]1[C@@H]2C(=O)N(Cc3ccc4c(c3)OCO4)C(=O)[C@@H]2C2c3ccccc3C=CN21 (stereo partly drawn) | 82 | x | x
CCCCNc1c(-c2ccc(SC3CCCCC3)cc2)nc2cnccn12 | 42 | x | x
Cc1nn(CCc2nn[nH]n2)c2nc(-c3ccc(C4CCCCC4)cc3)cc(C(F)(F)F)c12 | 60 | x | x
COc1cc2c(cc1NC(=O)C(C)N1CCN(S(=O)(=O)c3ccc(C)c(C)c3)CC1)oc1ccccc12 (stereo not drawn) | -578* | 14 | 13
CCOc1ccc(NC(=O)CN(C)C(=O)c2ccc(COc3ccccc3)cc2)cc1OCC | 48 | x | x
CCc1cccc2c(C#N)cn(CCOc3ccccc3OC)c12 | -104* | 3 | 17
COc1ccc(-n2c(N)c(C(=O)NCc3ccco3)c3nc4ccccc4nc32)c(OC)c1 | 65 | x | x
SMILES | Apaf1 activ | Rh110 act interf | Apaf-1 act conf2 | others
CCOc1ccc(NC(=S)Nc2cccc3cnccc23)cc1 | 96 | x | x
COc1ccc2c(c1)Cc1sc(NC(=O)c3cccs3)nc1-2 | 87 | x | x
CNC[C@H](Cc1cccc2ccccc12)NC[C@H](CCSC)NCC1CCC(C(C)(C)C)CC1 (stereo partly drawn) | 65 | x | x
Cc1ccc(-c2ccc(/C=N/N=C3/NC(=O)C(CC(=O)O)S3)o2)c([N+](=O)[O-])c1 (stereo not drawn) | 74 | x | x
COc1cc(OC)c2c(-c3cccc(-c4ccc(CO)cc4)c3)cc(=O)oc2c1 | 42 | x | x
CCCCNc1cc(NC(C)=O)cc2cc(OC)c(OC)cc12 | 62 | x | x
N#Cc1c(NC(=O)c2ccc(Br)o2)n(-c2ccccc2)c2nc3ccccc3nc12 | 96 | x | x
C=C(C)C(=O)Nc1cccc(C2=NOC3(C2)C[C@@H](C(N)=O)N(C(=O)C(=C)C)C3)c1 (stereo partly drawn) | -291* | 1 | -133* | Apaf1 act interf=>100
CC(C)=CCC/C(C)=C/CNC(=O)C[C@H]1C[C@H](C(=O)N2CCOCC2)[C@@]2(C)c3[nH]c4ccc(Cl)cc4c3CCN2C1=O | 42 | x | x
CN(C(=O)COC(=O)c1cc(S(=O)(=O)N2CCOCC2)c(Cl)cc1Cl)C1CCS(=O)(=O)C1 (stereo not drawn) | -156* | -3 | 7
COc1cc(S(=O)(=O)Nc2ccccc2)ccc1NC=O | -49* | -3 | 11
CC(C)n1ncc2c(C(=O)Nc3ccc(S(N)(=O)=O)cc3)cc(C3CC3)nc21 | 75 | x | x
COc1ccccc1OCCNC(=O)c1cccc(S(=O)(=O)N2CCN(Cc3ccccc3)CC2)c1 | 67 | x | x
Cc1ccc2nc(-c3cccnc3)c(NC3CCCCC3)n2c1 | -50* | 5 | 14
CC1CCCCC1NS(=O)(=O)c1ccc(S(=O)(=O)N2CCN(CCC#N)CC2)cc1 (stereo not drawn) | -65* | 1 | 9
COc1ccc(Br)cc1C1CC(=O)N2CN(Cc3ccccc3)CSC2=C1C#N (stereo not drawn) | 78 | x | x
CCOC12NC(=O)CC(=O)N1C(c1ccccc1)=CS2 (stereo not drawn) | -294* | -2 | 13
CCc1ccccc1N1CSC2=C(C#N)C(c3cc(OC)c(OC)cc3OC)CC(=O)N2C1 (stereo not drawn) | 43 | x | x
COc1cccc2sc(N(CCN(C)C)C(=O)c3ccc4c(c3)CCCC4)nc12 | 50 | x | x
COc1ccc(C(=O)Nn2cnc3scc(-c4cccs4)c3c2=O)c(O)c1 | -391* | 2 | 21
CCOc1ccc(OCCSc2ccc(S(=O)(=O)N3CCN(C)CC3)cn2)cc1 | 55 | x | x
COc1ccc(-c2coc3c(CN4CCCCC4)c(O)c(CN4CCCCC4)c(O)c3c2=O)cc1 | 42 | x | x
O=C1C(NS(=O)(=O)c2ccc(Cl)cc2)=C(N2CCCCC2)C(=O)c2ccccc21 | 72 | x | x
O=C(N/N=C\C=C\c1ccc([N+](=O)[O-])o1)c1cccs1 | 49 | x | x
CC1=NN(c2ccc(C(=O)O)cc2)C(=O)/C1=C\c1ccc(OC(=O)c2cccs2)cc1 | 75 | x | x
SMILES | Apaf1 activ | Rh110 act interf | Apaf-1 act conf2 | others
Cc1noc(C)c1COc1ccccc1C(=O)N1CCN(c2cccc(Cl)c2)CC1 | 52 | x | x
COc1ccc(CNc2ccc3cn[nH]c3c2)c(OC)c1OC | 46 | x | x
Cc1nc2sccn2c(=O)c1CCN1CCC(=C(c2ccccc2)c2ccc(F)cc2)CC1 | 42 | x | x
CSc1ccc(C=NNc2ccc(S(=O)(=O)Nc3ccccc3C(=O)O)cc2[N+](=O)[O-])cc1 | -90* | 11 | -133* | Apaf1 act interf=>100
CN(Cc1c(F)cccc1Cl)c1nnnn1-c1ccccc1 | -64* | 8 | 9
CC(C)C[C@H]1CN=C(Nc2ccccc2)N1CC1CCC(C(C)(C)C)CC1 (stereo partly drawn) | 56 | x | x
CCN1C(=O)C(C(=O)Nc2ccc(OC)cc2)C2CC1(C)Oc1ccccc12 (stereo not drawn) | -542* | 9 | 12
CN1CCN(S(=O)(=O)c2ccc(N3CCN(C(c4ccccc4)c4ccccc4)CC3)nc2)CC1 | -78* | -3 | 11
Cc1ccc(NC(=O)CNCc2ccccc2)cc1Br | -48* | 11 | -9
CCOc1ccccc1NC(=O)CCS(=O)(=O)c1ccc(Br)cc1 | -220* | 12 | -128* | Apaf1 act interf=>100
Clc1cccc(CSc2nnc(-c3ccccn3)n2Cc2ccco2)c1 | 42 | x | x
COc1ccc(C(=O)c2c(C(F)(F)F)oc3c2C(=O)c2ccccc2C3=O)cc1OC | 85 | x | x
CCOC(=O)c1ccc(NC2=CC(=O)C(=O)c3ccccc32)cc1 | 72 | x | x
CCCCCOC(=O)c1c(N)n(CCOC)c2nc3ccccc3nc12 | 94 | x | x

Bioassay records (PubChem)
